Where only a bound is given, the exact number is not on record here.

These results are taken from ChEMBL document CHEMBL1132425, “Synthesis and antiviral activity of ethidium-arginine conjugates directed against the TAR RNA of HIV-1” (J Med Chem, 1999).

The subject of assay [1] is MT4. The assay can be described thus: (§1) Anti-HIV-1 activity against MT-4 cell lines. The assay is classed as functional. The following applies: Homo sapiens. The procedure, abridged: (§2)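 MT4 cells (RPMI + 10% heat-treated FCS) infected with HIV-1; protection from virus-induced cytopathicity read by MTT reduction to formazan by mitochondrial dehydrogenases. Triplicate per concentration, experiment repeated twice. Where inhibition stayed under 50%, the measured percentage is reported in parentheses.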

The subject of assay [2] is CEM-SS. Briefly: Cytotoxicity towards uninfected CEM-SS cell lines. The class given is functional. The following applies: Homo sapiens. The method, boiled down: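 Uninfected CEM-SS cells exposed 5 days to varied compound concentrations; viability by MTT colorimetric test. CC50 is the concentration halving OD540, from median-effect dose analysis. Triplicate per concentration, experiment repeated twice.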

For assay [3], the system named is MT4. The assay is described as §1. The class given is functional, cell-based. The following applies: Homo sapiens. The procedure, abridged: as §2
Assay [4] concerns PBMC. The assay can be described thus: (§3) Anti-HIV-1 activity against PBMC cell lines. The assay is classed as functional, cell-based. The following applies: Homo sapiens. The procedure, abridged:
(§4)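 Infected PBMC grown 7 days with graded compound concentrations after virus incubation; HIV-1 production measured as reverse transcriptase activity in culture supernatant. Triplicate per concentration, whole experiment done twice.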

For assay [5], the system named is CEM-SS. Briefly: Anti-HIV-1 activity against CEM-SS cell lines. The class given is functional, cell-based. The following applies: Homo sapiens. The procedure, abridged: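 HIV-1 LAI (grown in CEM-SS) infecting CEM-SS cells kept in RPMI + 10% heat-treated FCS; 30-min adsorption, unbound virus washed off, then 5 days culture with graded compound concentrations. Virus output read as reverse transcriptase activity in supernatant. Triplicate per concentration, experiment run twice; IC50 from median-effect plot of dose-effect data.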

In assay [6] the test system is PBMC. Briefly: Cytotoxicity towards uninfected PBMC cell lines. The class given is functional. The following applies: Homo sapiens. The method, boiled down: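 Uninfected PBMC incubated 7 days with compound; viability by colorimetric MTT assay. Triplicate per concentration, experiment repeated twice.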
Assay [7] relates to MT4. The assay can be described thus: (§5) Cytotoxicity towards uninfected MT-4 cell lines. The class given is functional, Homo sapiens. The procedure, abridged:
(§6)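 Uninfected MT4 cells with graded compound levels; viability by MTT reduction to formazan. Triplicate per concentration, experiment run twice.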

In assay [8] the test system is MT4. Described as §5. The class given is functional. The following applies: Homo sapiens. The procedure, abridged: as §6
In assay [9] the test system is PBMC. Described as §3. The assay is classed as functional, Homo sapiens. The method, boiled down:
as §4

`COC(=O)C(CCCN=C(N)N)NC(=O)CCNC(=O)CCCCCNC(=O)c1cccc(-c2c3cc(N)ccc3c3ccc(N)cc3[n+]2C)c1.[Cl-]` (centres undefined): the CC50 in assay [1], in [2] and in assay [6] was over 100 µM throughout. For the same compound, the IC50 (commonly the concentration needed to halve the response being measured) in assay [3] was over 100 µM; in assay [4], 8.7 µM; in [5], 4.6 µM. Moreover, in assay [7], the Inhibition (commonly the change of the read-out against control, counted positive when it falls) is 45%.

As to `C[n+]1c(-c2cccc(C(=O)NCCCCCC(=O)NCCC(=O)NC(CCCN=C(N)N)C(=O)O)c2)c2cc(N)ccc2c2ccc(N)cc21` (centres undefined), the cytotoxic concentration (CC50) in assay [2], in [6] and in assay [8] was over 100 µM each time. Besides, the figures for the IC50 in assay [3], in assay [4] and in assay [5] were 11 µM, 2.5 µM and 2.4 µM, respectively.

In assay [9], `C[n+]1c(-c2cccc(C(=O)NCCCCCC(=O)NC(CCCN=C(N)N)C(=O)O)c2)c2cc(N)ccc2c2ccc(N)cc21.[Cl-]` (centres undefined) gave an Inhibition of 40%. Also, the CC50 (in general, the concentration giving 50% cytotoxicity) in assay [2] was over 100 µM; in assay [6], over 100 µM; in assay [8], 59 µM. Also, the IC50 in assay [3], in [4] and in [5] was over 100 µM throughout.

For `COC(=O)C(CCCN=C(N)N)NC(=O)CCCCCNC(=O)c1cccc(-c2c3cc(N)ccc3c3ccc(N)cc3[n+]2C)c1` (centres undefined), the CC50 is over 100 µM in assay [2], over 100 µM in assay [6] and 60 µM in assay [8]. Besides, the IC50 in [3] is over 100 µM; in [4] it was 89 µM; in [5], over 100 µM.

As for `C[n+]1c(-c2cccc(C(=O)NCCC(=O)NC(CCCN=C(N)N)C(=O)O)c2)c2cc(N)ccc2c2ccc(N)cc21` (centres undefined), the CC50 is over 100 µM in [2], over 100 µM in assay [6] and 47 µM in assay [8]. In addition, the values for the IC50 in [3], in assay [4] and in assay [5] were over 100 µM, 73 µM and over 100 µM, respectively.

As for `C[n+]1c(-c2cccc(C(=O)O)c2)c2cc(N)ccc2c2ccc(N)cc21`, the CC50 was over 100 µM in assay [2], 44 µM in [6] and 42 µM in assay [8]. Moreover, the IC50 in assay [3] was over 100 µM; in [4], 20 µM; in assay [5], 95 µM.

Regarding `COC(=O)C(CCCN=C(N)N)NC(=O)CCNC(=O)c1cccc(-c2c3cc(N)ccc3c3ccc(N)cc3[n+]2C)c1` (centres undefined), the CC50 in assay [2] amounted to 85 µM; in [6], 47 µM; in assay [8], 21 µM. The half-maximal inhibitory concentration (IC50) in assay [3] is over 100 µM; in assay [4], 78 µM; in assay [5], 83 µM.
